Reference: ChEMBL document CHEMBL4138126, “Synthesis, antiproliferative, anti-tubulin activity, and docking study of new 1,2,4-triazoles as potential combretastatin analogues” (Eur J Med Chem, 2017)
pIC50: −log10 of the molar value.

What was measured:
[1] = Inhibition of beta tubulin polymerisation in human HepG2 cells incubated for 2 hrs using TMB substrate by ELISA; type: cell-based; details: HepG2, 2 h
HepG2 [2] = assay: Inhibition of beta tubulin polymerisation in human HepG2 cells incubated for 2 hrs using TMB substrate by ELISA relative to untreated control; type: cell-based; design: concentration or dose not given beside the values; details: dose or concentration not given here
HepG2 [3] = assay: Cytotoxicity in human HepG2 cells assessed as reduction in cell viability incubated for 48 hrs by MTT assay; type: functional, cell-based; details: HepG2, 48 h
Procedure, shortened: (§1)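 HepG2 and HL60 (ATCC) grown in DMEM with 10% FBS, 2 mM L-glutamine, penicillin/streptomycin, amphotericin B at 37 °C, 5% CO2. Samples dissolved in DMSO, diluted thousandfold in assay. Cells seeded in serum-free medium, treated with serial concentrations 48 h; MTT 4 h, formazan dissolved in acidified isopropanol, A570. Triplicates averaged; viability relative to untreated/vehicle control.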

HL-60 = assay: Cytotoxicity in human HL60 cells assessed as reduction in cell viability incubated for 48 hrs by MTT assay; type: functional, cell-based; details: HL-60, 48 h; procedure, shortened: as §1

| SMILES | pIC50 [1] | inhibition (HepG2 [2]) [%] | pIC50 (HepG2 [3]) | pIC50 (HL-60) |
| --- | --- | --- | --- | --- |
| COc1cccc(-n2nc(C(=O)Nc3cc(F)cc(F)c3)nc2-c2cc(OC)c(OC)c(OC)c2)c1 | 5.89 | 65.2 | 5.86 | 4.27 |
| COc1ccc(/C=C\c2cc(OC)c(OC)c(OC)c2)cc1O [COMBRETASTATIN A4] | 5.62 | 72.3 | 5.62 | 6.25 |
| COc1cccc(NC(=O)c2nc(-c3cc(OC)c(OC)c(OC)c3)n(-c3cccc(OC)c3)n2)c1 | – | – | 4.82 | 4.82 |
| COc1cccc(-n2nc(C(=O)Nc3ccccc3OC)nc2-c2cc(OC)c(OC)c(OC)c2)c1 | – | – | 4.52 | 4.52 |
| COc1cccc(CNC(=O)c2nc(-c3cc(OC)c(OC)c(OC)c3)n(-c3cccc(OC)c3)n2)c1 | – | – | 6.05 | < 4.00 |
| COc1cccc(-n2nc(C(=O)Nc3ccc(OC)c(OC)c3)nc2-c2cc(OC)c(OC)c(OC)c2)c1 | – | – | 4.49 | 4.85 |
| COc1cccc(-n2nc(C(=O)Nc3ccc(F)c(F)c3F)nc2-c2cc(OC)c(OC)c(OC)c2)c1 | – | – | 4.79 | 4.57 |
| COc1cccc(-n2nc(C(=O)Nc3ccc(F)c(F)c3)nc2-c2cc(OC)c(OC)c(OC)c2)c1 | – | – | 4.96 | 4.50 |
| CCOc1ccc(NC(=O)c2nc(-c3cc(OC)c(OC)c(OC)c3)n(-c3ccc(OCC)cc3)n2)cc1 | – | – | 4.53 | 5.22 |
| CCOc1ccc(NC(=O)c2nc(-c3cc(OC)c(OC)c(OC)c3)n(-c3cccc(OC)c3)n2)cc1 | – | – | 5.06 | 4.84 |
| CCOc1ccc(-n2nc(C(=O)Nc3ccc(OC)c(OC)c3)nc2-c2cc(OC)c(OC)c(OC)c2)cc1 | – | – | 4.48 | 5.37 |
| COc1cccc(-n2nc(C(=O)Nc3cc(OC)c(OC)c(OC)c3)nc2-c2cc(OC)c(OC)c(OC)c2)c1 | – | – | 5.07 | 5.22 |
